Fewer inactive variants are shown than the library holds.
B1: tRNA (parent)
chain: GUUCCGUUGGCGUAAUGGUAACGCGUCUCCCUCCUAAGGAGAAGACUGCGGGUUCGAGUCCCGUACGGAACG

Variants of: B1
Experiment: yeast fitness relative to wild type (ratio to wild type); higher = fitter; tRNA-Arg(CCU), competitive growth, 37 C, YPD
In short: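 Variants of the tRNA-Arg(CCU) gene were chemically synthesised with a 3% per-site mutation rate across 69 sites and placed at the native genomic locus in Saccharomyces cerevisiae. Six parallel replicates of the pooled strains were competed in YPD at 37°C for 24 hours, and gene amplicons from the start and end populations were read by 100-nucleotide paired-end sequencing. Darwinian fitness relative to wild type was derived from changes in genotype frequencies. Genotypes required ≥ 100 starting reads, and estimates < 0.5 were set to 0.5.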

Variant	yeast fitness
G25A G51C	0.575
C24U C29U A36C A42U C66A	≤ 0.5
G25C C30U A69C	0.606
C24U C34G A69U	0.506
C24U G52C	0.702
C24U C33A G44C U47C	0.674
G25A G41A G51C C60U	≤ 0.5
G25A G52U	0.627
G25A G52A	0.572
G25A G52U U54C	≤ 0.5
C24U G68U	0.892
C24U G68C	0.823
C24U G51C U53C	≤ 0.5
C24U C46A A65G	0.7
C24U C31G U32A	0.504
G25C A43U G50A	0.704
G25C C31G C34G A57C	≤ 0.5
C24U C34U U59G	≤ 0.5
G25A C60G G63C	0.548
C24U C62U	0.976
C24U G56A	0.998
C24U U47C U59C A69U	≤ 0.5
G25C C33A A43C G68A	≤ 0.5
G25A C60A C66U	≤ 0.5

Variant	yeast fitness
C24U C34U U35G	≤ 0.5
G25A C34U	0.574
G25A C34A	0.77
G25A C49U U59G	0.54
G25A A43C A70C	0.824
G25A U54A C66A	≤ 0.5
G25A U53A	0.741
G25A U53C	0.819
G25C C34G A45U	≤ 0.5
C24U C46U C60U	0.513
C24U U26A U28G G48A A57U	≤ 0.5
C24U C31A C33A C34U C46A C62U G67A	≤ 0.5
C24U G51A G67A	0.556
G25A A37C G68U	0.702
G25A G38C A42C	≤ 0.5
G25C C29A U32A A65U	≤ 0.5
G25A A70U	1.01
G25A A70G	1.04
C24U C27U C29G G38C A42C	0.577
C24U U26A U28G	0.506
C24U G38C A40G	≤ 0.5
C24U U59A C60G	0.754
G25C C29A G52A C66U	≤ 0.5
G25C C29A A65U	0.558

Variant	yeast fitness
C24U U47C G63A	0.829
C24U C55G G63C	0.528
C24U C27U U47A A57G A70G	≤ 0.5
G25A C30G G58C C66A	≤ 0.5
G25C C31A A65C	0.678
C24U C30G A45C A70C	≤ 0.5
C24U C30U C60A	0.532
C24U C46G U54C C62A	≤ 0.5
G25A A45C U53C C55U G56C C61A C66U	0.564
G25A A40C C55G C61A	≤ 0.5
G25A G41A A70U	0.713
G25C C31A	0.677
G25C C31G	0.704
C24U C27G C61G	≤ 0.5
G25C C27G	0.553
C24U C34U A57U G67C	≤ 0.5
C24U U26C G63A A65G	≤ 0.5
G25A A57G	1.08
G25A A57U	0.772
G25A A57C	0.697
C24U G25A C30U C46A	0.829
G25A U47C C60U	0.587
G25C C27A C66U	≤ 0.5
G25A A40C C46U	0.978

Variant	yeast fitness
C24U U28C A40C A69C	≤ 0.5
C24U C34A	0.783
C24U C49G C66A	0.593
C24U C29A	0.656
C24U C29U	0.859
C24U U59A	0.875
C24U U47A	0.683
G25C A42U A43G U53C A65G	≤ 0.5
G25A A40U	0.924
G25A A40C	0.839
C24U U32G C49U C60A	0.646
C24U C30A U35C U59C G63A	≤ 0.5
G25C A42U	0.869
G25C A43C C49U	0.632
G25A A40U A45G C60A	≤ 0.5
G25C C31G C61G C66G	0.674
C24U G25C C31A C33G A65U	0.584
G25A C29G A43C C61A A69U	≤ 0.5
C24U G51C	0.624
G25C C29U A45C G58A	≤ 0.5
G25C C29G A40U	≤ 0.5
G25C C33G C60A	≤ 0.5
G25A A37C G51C A57G	≤ 0.5
C24U G48A	0.915

Variant	yeast fitness
C24U G48C	0.955
G25A U32A	0.744
G25A A45G C46U	0.731
G25A G50C U54C	0.627
G25C C49U G51A	0.568
G25A A40U U54C	0.565
G25C C33G A43C A57C G63C	≤ 0.5
C24U C34G A40G	≤ 0.5
C24U U53C C55U	≤ 0.5
C24U U26C A70U	0.678
C24U U35C G38C C62U A69G	0.723
C24U C29G C62G	≤ 0.5
C24U G48A G63C	0.768
C24U G68A A70U	0.647
C24U G68A A70C	0.656
C24U C34U C61U	0.545
G25A C62A A65C	0.517
G25C C29G A43C	≤ 0.5
G25C C29G A43G	≤ 0.5
G25A C34U A65U	0.671
G25A G41C G58A	0.975
C24U C49G A65U	≤ 0.5
C24U C55U G68C	0.552
G25A C31U G38C C62U	0.697

Variant	yeast fitness
C24U U32G A40U	0.513
C24U C34G A40U G67A	≤ 0.5
C24U U59C A69C	0.618
G25A A40C A65C	0.739
C24U U26C U28C G52C C60G	≤ 0.5
G25A C29G	0.721
G25A C29U	0.997
G25A A36U A45C U54A	≤ 0.5
C24U C49U C55G A70U	0.559
C24U C34U A70G	0.592
C24U C46G A65U	0.782
C24U C55G A57C	≤ 0.5
G25A C46U A57G	0.676
C24U C49G G52C	0.503
G25A G50A C66U	0.629
C24U C46U G51C	≤ 0.5
C24U C31G C55A A57U U59C C60U	≤ 0.5
G25A G39C A57C	≤ 0.5
C24U U35C A70C	0.671
C24U C27G G63A	0.536
G25C C34G	0.551
G25A C49U A70C	0.845
G25C C27G U47C	≤ 0.5
C24U G51C G68A	≤ 0.5

Variant	yeast fitness
G25C A43U A45G	0.518
G25A A45U U54C G58C	0.596
G25A G41A C61A A65U	≤ 0.5
C24U G68C A70U	≤ 0.5
C24U C29A A40G	0.514
G25C C49G	0.781
G25A C55A	0.725
G25A C55U	0.84
G25C A65G	1
G25C A37U G48A C61U	≤ 0.5
G25A U59A	1.06
G25A G44C G52A C62G A69G	≤ 0.5
C24U U54A	0.624
C24U U54C	0.812
G25A A65U G68C	0.657
C24U C31U C49U A70C	0.643
G25A C31G C55G	≤ 0.5
C24U G50A A70C	0.658
G25C C34U A37U A40U	≤ 0.5
C24U C49A U64C	1.04
G25A A43G A45U C46U	≤ 0.5
G25A A65C	1.01
G25A A65G	0.956
